Each structure is given as a SMILES string. The source made the active and inactive calls. The calls are words filed in the database; no cut-off is given here.

The source of these data is ChEMBL document CHEMBL4152203, “Antiproliferative hydrogen sulfide releasing evodiamine derivatives and their apoptosis inducing properties” (Eur J Med Chem, 2018).

In assay [1] the test system is Caco-2. Put plainly: Antiproliferative activity against human Caco2 cells after 72 hrs by MTT assay. It counts as functional, cell-based. Conditions: Caco-2, 72 h. Put shortly:
(§1)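 Cells seeded and pre-incubated 24 h at 37 °C, 5% CO2, then exposed to compounds for 72 h. MTT (5 mg/mL stock) added for 4 h, formazan dissolved in DMSO for 10 min at room temperature, absorbance read at 570 nm. 0.1% DMSO as negative and 5-FU as positive reference. IC50 derived from inhibition ratios; mean ± SD of three independent experiments.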

Assay [2] has as its system PBMC. Put plainly: Antiproliferative activity against human PBMC cells after 72 hrs by MTT assay. Format: cell-based. Put shortly:
as §1

Assay [3] concerns HL-60. Put plainly: Cell cycle arrest in human HL60 cells assessed as accumulation at S phase at 0.3 uM after 48 hrs by propidium iodide/RNase A staining-based flow cytometric analysis (reference value: 24.06%). Format: functional.
The subject of assay [4] is HL-60. Put plainly: Cell cycle arrest in human HL60 cells assessed as accumulation at S phase at 0.6 uM after 48 hrs by propidium iodide/RNase A staining-based flow cytometric analysis (reference value: 24.06%). Format: functional.
The test system of assay [5] is HL-60. Kind of assay: Cell cycle arrest in human HL60 cells assessed as accumulation at G2/M phase at 0.6 uM after 48 hrs by propidium iodide/RNase A staining-based flow cytometric analysis (reference value: 10.19%). Format: functional.
Assay [6] has as its system HL-60. Kind of assay: Induction of apoptosis in human HL60 cells assessed as early apoptotic cells at 0.3 uM after 48 hrs by Annexin V-FITC/propidium iodide staining-based flow cytometric analysis (reference value: 2.31%). Format: functional.
Assay [7] relates to HL-60. Kind of assay: Induction of apoptosis in human HL60 cells assessed as early apoptotic cells at 0.3 uM after 48 hrs by Annexin V-FITC/propidium iodide staining-based flow cytometric analysis (reference value: 1.11%). Format: functional.
The test system of assay [8] is HL-60. Kind of assay: Induction of apoptosis in human HL60 cells assessed as viable cells at 0.6 uM after 48 hrs by Annexin V-FITC/propidium iodide staining-based flow cytometric analysis (reference value: 95.56%). Conditions: HL-60, 48 h, read-out: Activity. Format: functional.
For assay [9], the system named is HL-60. Put plainly: Induction of apoptosis in human HL60 cells assessed as early apoptotic cells at 0.6 uM after 48 hrs by Annexin V-FITC/propidium iodide staining-based flow cytometric analysis (reference value: 1.11%). It counts as functional.
The test system of assay [10] is HL-60. Put plainly: Induction of apoptosis in human HL60 cells assessed as necrotic cells at 0.6 uM after 48 hrs by Annexin V-FITC/propidium iodide staining-based flow cytometric analysis (reference value: 0.02%). It counts as functional.
In assay [11] the test system is HL-60. Kind of assay: Induction of apoptosis in human HL60 cells assessed as early apoptotic cells at 1.2 uM after 48 hrs by Annexin V-FITC/propidium iodide staining-based flow cytometric analysis (reference value: 2.31%). Format: functional.
For assay [12], the system named is HL-60. Kind of assay: Induction of mitochondrial membrane potential loss in human HL60 cells assessed as cell population with intact mitochondrial membrane potential at 0.3 uM after 48 hrs by JC1 staining-based flow cytometry analysis (reference value: 92.35%). It counts as functional.
The subject of assay [13] is HL-60. Kind of assay: Induction of apoptosis in human HL60 cells assessed as decrease in cdc2 protein expression level at 0.3 to 1.2 uM after 48 hrs by Western blot analysis. It counts as functional, cell-based. Summed up: (§2)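 HL-60 treated in triplicate with 0.3, 0.6 or 1.2 μM compound; exposure is 72 h in the methods and 48 h in the legend. Lysates were run on 10% SDS-PAGE, transferred to nitrocellulose, blocked in 5% milk, and probed overnight at 4 °C with monoclonal antibodies (Bcl-2, Bax, cytochrome c, caspase-9/-3, p53, cyclin B1, cdc2). ECL detection; densitometry relative to GAPDH.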

Assay [14] concerns HL-60. Put plainly: Induction of apoptosis in human HL60 cells assessed as increase in p53 protein level at 0.3 to 1.2 uM after 48 hrs by Western blot analysis. It counts as functional, cell-based. Put shortly:
as §2

As to `CN1c2ccccc2C(=O)N2CCc3c(n(CCCCC(=O)OCCCCOc4ccc(-c5cc(=S)ss5)cc4)c4ccccc34)C21` (centres undefined), the figures for the IC50 in [1] and in assay [2] were 2020 nM and > 100000 nM, respectively. Moreover, the Activity in [3] was 41.49%; in [4] it was 41.81%; in assay [5], 16.63%; in assay [6] it was 6.74%; in assay [7] it was 4.53%; in assay [9] it was 15.56%. The Activity in [10] worked out at 0.48%; in [11] it was 48.08%; in assay [12], 86.67%. In assay [8], the viability at 0.6 µM was found to be 64.5%. In addition, the result in assay [13] and in assay [14] was Active.
